Compounds with a hit are over-represented: about 2.8% of the library has one in this group of screens.
SIRT5 block: blocks human SIRT5 desuccinylation of peptide | Purified SirT5, succinyl-peptide AMC, trypsin-coupled fluorescence | inhibition, % at 15 µM | 330,000 tested, 1.1% active | AID 652115; in the data active = inhibition above about 15%; inconclusive = no clear call, values can overlap the other calls
DENV2 CPE: DENV2-induced cell death inhibition; DENV2-infected cells, cytopathic effect rescue, plate reader; CPE inhibition, % at 9.99 µM; 350,000 tested, 1.7% active; AID 651640; in the data active = CPE inhibition above about 20%, passing the limit was not always enough; inconclusive = no clear call, values can overlap the other calls; tested in BHK-21 cells;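 also: 0% = median of neutral control wells and 100% = median of positive control wells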
E-sel inducer: induces E-selectin expression in human endothelial cells; P16581; HUVEC E-selectin immunofluorescence imaging; normalized: neutral wells 0, TNF-alpha wells 100; activation, % at 7.58 µM; 260,000 tested, 0.37% active; AID 686992;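 active = mean E-selectin-positive cell signal at least 10% of the positive control, reached in at least 60% of replicates, without over 20% cell loss; inconclusive = no rule given, readout overlaps actives, possibly toxicity-flagged; inactive = the rest, including those meeting only one limit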
Target sequence (P16581 whole entry, looked up): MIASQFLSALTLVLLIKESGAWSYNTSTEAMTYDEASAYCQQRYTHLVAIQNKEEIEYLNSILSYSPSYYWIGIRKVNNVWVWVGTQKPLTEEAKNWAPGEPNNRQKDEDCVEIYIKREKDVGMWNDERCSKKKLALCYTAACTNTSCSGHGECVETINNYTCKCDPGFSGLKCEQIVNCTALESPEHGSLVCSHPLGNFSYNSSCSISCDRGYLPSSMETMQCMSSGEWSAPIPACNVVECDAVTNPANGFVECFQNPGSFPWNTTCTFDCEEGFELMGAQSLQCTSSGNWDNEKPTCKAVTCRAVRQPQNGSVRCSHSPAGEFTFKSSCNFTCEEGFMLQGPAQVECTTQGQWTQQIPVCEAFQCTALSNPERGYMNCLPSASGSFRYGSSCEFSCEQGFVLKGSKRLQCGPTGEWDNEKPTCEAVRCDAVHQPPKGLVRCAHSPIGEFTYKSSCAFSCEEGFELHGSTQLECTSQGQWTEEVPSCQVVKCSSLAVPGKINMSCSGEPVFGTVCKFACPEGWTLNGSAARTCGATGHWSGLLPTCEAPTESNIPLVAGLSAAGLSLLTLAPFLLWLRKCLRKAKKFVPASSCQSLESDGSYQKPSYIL
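Test system – human umbilical vein endothelial cells (HUVEC), E-selectin induction · Input – 3,000 HUVEC seeded per well · Buffer or medium – EGM-2, gelatin · Compound dosing – single-point compound dose · Detection – immunofluorescence imaging · Measure – percent E-selectin-positive cells · Controls – TNF-alpha high, DMSO low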
Starred values were filed as active, the others as inactive; ? = inconclusive; · = not tested or not shown.

SMILES	SIRT5 block	DENV2 CPE	E-sel inducer
OC[C@@H]1[C@H](c2ccc(C#Cc3ccccc3)cc2)[C@H]2CN(Cc3cncnc3)CCCCN12	2	12	0
O=C(Cc1cccc(NC(=O)C2CCCN(C(=O)C3CCCCC3)C2)c1)Nc1ccc(C(=O)N2CCOCC2)cc1 (stereo not drawn)	3	24*	0
Cc1ccccc1S(=O)(=O)N1CC(=O)N2[C@H](C1)[C@@H](c1ccc(C#CCC(C)C)cc1)[C@@H]2CO	11	9	0
COC(=O)C[C@H]1CC[C@H]2[C@@H](COC[C@H](O)CN2S(=O)(=O)c2ccccc2OC)O1	17*	12	0
CN1c2ccc(Br)cc2[C@@H]2[C@@H](CCN2S(=O)(=O)c2cccc(F)c2)[C@H]1CO	-4	-9	0
COc1cccc(-c2ccc([C@H]3[C@H]4CN(C(=O)c5ccc(F)cc5)CCCCN4[C@H]3CO)cc2)c1	3	11	1
COCC(=O)Nc1ccc2c(c1)[C@H]1C[C@@H](CC(=O)NCc3ccc(Cl)cc3)O[C@@H](CO)[C@H]1O2	·	-2	0
C[C@@H]1CN([C@H](C)CO)S(=O)(=O)c2ccc(-c3ccc(F)cc3)cc2O[C@@H]1CN(C)C(=O)C1CCCCC1	10	1	0
CO[C@@H]1CC[C@@H]2CCOc3c(C#N)cccc3C(=O)N(C)[C@H](C)C(=O)N(C)C[C@@H]1O2	-3	-3	0
C=CC[C@@H](CC(=O)N[C@H](CO)Cc1ccccc1)C(=O)N[C@@H](COC(=O)[C@H](CC=C)CC(=O)OC(C)(C)C)Cc1ccccc1	·	79*	0
Cc1noc(C)c1S(=O)(=O)Nc1ccc2c(c1)C(=O)N([C@H](C)CO)C[C@@H](C)[C@@H](CN(C)Cc1ccc(Oc3ccccc3)cc1)O2	13	-2	-6
Cc1noc(C)c1S(=O)(=O)Nc1cccc2c1O[C@H](CN(C)Cc1ccncc1)[C@H](C)CN([C@@H](C)CO)C2=O	-4	?	8
C[C@@H]1CN([C@@H](C)CO)C(=O)c2cc(NC(=O)Nc3ccc(F)cc3)ccc2O[C@@H](C)CCCCO[C@@H]1CN(C)C(=O)Nc1ccc2c(c1)OCO2	15	23*	0
CO[C@@H]1CN(C)C(=O)c2cc(NS(=O)(=O)c3ccccc3)ccc2OC[C@@H](C)NC[C@@H]1C	·	29*	0
COC(=O)C1(C(=O)OC)c2ccccc2N(S(=O)(=O)c2ccc(C)cc2)C1CC(C)=O (stereo not drawn)	2	7	0
CC(=O)Nc1ccc(NC(=O)CSc2ncc(C(=O)Nc3ccc(F)cc3)c(=O)n2C)cc1	4	30*	·
C[C@H]1CCCCO[C@H](CN(C)C(=O)Cc2ccccc2)[C@@H](C)CN([C@@H](C)CO)C(=O)c2cc(NC(=O)C3CCCCC3)ccc2O1	·	1	0
COc1cc2c(cc1OC)C(c1cccc(Br)c1)NC(=O)C2 (stereo not drawn)	-1	0	·
C[C@H]1CN([C@@H](C)CO)S(=O)(=O)c2ccc(C3=CCCCC3)cc2O[C@@H]1CN(C)C(=O)c1ccc(F)cc1	16*	6	0
C[C@H]1CN([C@@H](C)CO)C(=O)c2cccc(NC(=O)CCCCCC(=O)Nc3ccccc3N)c2O[C@H]1CN(C)S(C)(=O)=O	·	-3	·
COc1ccc(NC(=O)N(C)C[C@@H]2Oc3c(NS(C)(=O)=O)cccc3C(=O)N([C@H](C)CO)C[C@@H]2C)cc1	-6	5	·
CN1C(=O)c2cc(NC(=O)Cc3ccccc3)ccc2OC[C@@H]2O[C@@H](CC(=O)NC3CCC3)CC[C@@H]21	-2	-1	0
O=C(c1ccc(F)cc1)N1CC(=O)N2[C@@H](CO)[C@@H](c3ccc(C#CC4CCCC4)cc3)[C@@H]2C1	-1	44*	-1
O=c1c2c3c(sc2nc(NCCOCCO)n1Cc1ccco1)CCCCC3	-3	-1	·
O=C(O)CCNc1nc(C(F)(F)F)nc2ccccc12	48*	-9	·
SMILES	SIRT5 block	DENV2 CPE	E-sel inducer
O=C(Nc1cccc(F)c1)N1C[C@H]2[C@@H](c3ccccc31)[C@H](CO)N2C(=O)c1ccccn1	4	18	1
Cc1ccc(CNc2nc(NC(C)C)nc3ccsc23)c(C)c1	21*	-9	0
O=C(O)CCCC(=O)N1CCc2cc(S(=O)(=O)NCc3ccccc3)ccc21	4	3	0
CC(=O)Nc1ccc2c(c1)CCc1ccccc1-2	0	-5	-2
C[C@H](NC(=O)C[C@H]1C=C[C@@H](NC(=O)C2CC2)[C@@H](CO)O1)c1ccccc1	5	-5	0
C[C@@H]1CN([C@@H](C)CO)C(=O)Cc2cc(NC(=O)NC3CCCCC3)ccc2O[C@@H]1CN(C)Cc1ccc(Cl)c(Cl)c1	-3	59*	-4
Cc1oc2ccc(NS(=O)(=O)c3ccccc3)cc2c1C(=O)Nc1ccccc1	21*	4	·
Cc1cn(CC(=O)NCCCn2ccnc2)c(=O)[nH]c1=O	15*	-2	2
C[C@H]1CCCCO[C@@H](CN(C)C(=O)C2CCCCC2)[C@@H](C)CN([C@@H](C)CO)C(=O)c2cc(NC(=O)Nc3ccc(F)cc3)ccc2O1	2	-1	0
CO[C@@H]1CC[C@H]2CCN(C)C(=O)CCCN(C)C(=O)c3cccc(C#N)c3OC[C@@H]1O2	2	2	0
COc1ccc(C#Cc2ccc([C@H]3[C@H]4CN(S(=O)(=O)c5cn(C)cn5)CCCCN4[C@H]3CO)cc2)cc1	5	-3	0
COCC(=O)Nc1ccc2c(c1)OC[C@H](C)N(CCc1ccccc1)C[C@@H](C)[C@@H](OC)CN(C)C2=O	12	10	0
COC(=O)c1cc(=O)c2c([N+](=O)[O-])ccc(OC)c2o1	-4	-1	·
COc1cccc(OCc2ccc(Cn3nc(NC(=O)NCCc4ccc(OC)c(OC)c4)c4ccccc43)cc2)c1	35*	-2	1
O=C(C[C@H]1CC[C@H]2[C@@H](COC[C@@H](O)CN2Cc2cc(F)ccc2F)O1)NCc1ccc(F)cc1	-4	-4	0
C[C@H]1CN([C@@H](C)CO)S(=O)(=O)c2ccc(C#Cc3ccc(F)cc3)cc2O[C@@H]1CN(C)S(=O)(=O)c1ccc(F)cc1	24*	4	0
C[C@H]1CCCCO[C@@H](CN(C)Cc2ccc3c(c2)OCO3)[C@@H](C)CN([C@@H](C)CO)C(=O)c2cc(NC(=O)CCC(F)(F)F)ccc2O1	-3	?	0
O=C(O)C1C2CCC(C2)C1C(=O)NCCc1cccc(Cl)c1 (stereo not drawn)	-2	2	·
Cc1noc(C)c1S(=O)(=O)Nc1ccc2c(c1)C(=O)N([C@@H](C)CO)C[C@@H](C)[C@H](CN(C)C(=O)CCC(F)(F)F)OCCCC[C@@H](C)O2	-3	3	0
CCc1cc2c(=O)[nH]c(Cc3ccc(OC)cc3)nc2s1	-3	-2	0
